What was measured:
Type in all cases: cell-based
HEK293 [1] = test: Selectivity ratio of Ki for human cloned dopamine D2L receptor H6.55A mutant to Ki for wild type human cloned dopamine D2L receptor expressed in HEK293 cells
Procedure, shortened: (§1)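 Wild-type or mutant receptor cDNA transiently transfected into HEK-293 cells, which were grown in MEM with 10% FBS at 37 °C and 5% CO2 and harvested 48 h after transfection. Membranes were homogenised and pelleted at 50000g. Competition against [3H]spiperone (0.1-0.7 nM final) used 20-200 μg/mL protein. Ki was derived from EC50, 2-18 independent experiments in triplicate. Ratios are mutant Ki over wild-type Ki.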

[2] = Displacement of [3H]spiperone from human cloned dopamine D2L receptor H6.55A mutant expressed in HEK293 cells
Procedure, shortened: (§2)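 Wild-type or mutant receptor cDNA transiently transfected into HEK-293 cells (CaHPO4 or TransIT-293), grown in MEM with 10% FBS at 37 °C, 5% CO2, harvested 48 h post-transfection. Membranes prepared by homogenization and spin at 50000g.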

D(3) dopamine receptor [3] = molecular target: D(3) dopamine receptor (Homo sapiens, UniProt P35462, V87F); test: Displacement of [3H]spiperone from human cloned dopamine D3 receptor V2.61F mutant expressed in HEK293 cells
CHO [4] = test: Selectivity ratio of Ki for human cloned dopamine D2L receptor to Ki for human cloned dopamine D3 receptor expressed in CHO cells
D(4) dopamine receptor [5] = molecular target: T1, D(4) dopamine receptor (Homo sapiens, UniProt P21917); test: Displacement of [3H]spiperone from human cloned dopamine D4 receptor expressed in CHO cells
T1 sequence (P21917 whole entry): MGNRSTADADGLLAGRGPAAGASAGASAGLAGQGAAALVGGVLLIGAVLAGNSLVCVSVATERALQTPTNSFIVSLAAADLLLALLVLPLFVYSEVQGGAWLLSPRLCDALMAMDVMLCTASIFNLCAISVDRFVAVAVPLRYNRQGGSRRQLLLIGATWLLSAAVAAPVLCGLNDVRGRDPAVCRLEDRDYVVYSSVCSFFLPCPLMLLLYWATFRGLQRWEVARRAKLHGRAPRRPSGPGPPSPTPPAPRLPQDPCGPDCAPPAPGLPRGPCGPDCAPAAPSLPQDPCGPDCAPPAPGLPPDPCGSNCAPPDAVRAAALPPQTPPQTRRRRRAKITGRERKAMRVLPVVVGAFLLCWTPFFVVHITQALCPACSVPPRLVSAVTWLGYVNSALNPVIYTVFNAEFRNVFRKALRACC
Procedure, shortened: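 Membranes from CHO cells stably expressing human D4 (Bmax 700-1800 fmol/mg). Curves fit by nonlinear regression, sigmoid model giving IC50 and slope; Ki ± SEM from 2-9 experiments in triplicate.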

D(3) dopamine receptor [6] = molecular target: D(3) dopamine receptor (Homo sapiens, UniProt P35462, F106L/V107M/V87F); test: Displacement of [3H]spiperone from human cloned dopamine D3 receptor V2.61F/FV3.28,3.29LM mutant expressed in HEK293 cells
HEK293 [7] = test: Selectivity ratio of Ki for human cloned dopamine D3 receptor H6.55A mutant to Ki for wild type human cloned dopamine D3 receptor expressed in HEK293 cells; procedure, shortened: as §1
HEK293 [8] = test: Selectivity ratio of Ki for human cloned dopamine D3 receptor V180E/S182I mutant to Ki for wild type human cloned dopamine D3 receptor expressed in HEK293 cells; procedure, shortened: as §1
D(2) dopamine receptor [9] = molecular target: D(2) dopamine receptor (Homo sapiens, UniProt P14416, E181V/I183S); test: Displacement of [3H]spiperone from human cloned dopamine D2L receptor E181V/I183S mutant expressed in HEK293 cells; procedure, shortened: as §1
HEK293 [10] = test: Selectivity ratio of Ki for human cloned dopamine D2L receptor V2.61F mutant to Ki for wild type human cloned dopamine D2L receptor expressed in HEK293 cells; procedure, shortened: as §1
HEK293 [11] = test: Selectivity ratio of Ki for human cloned dopamine D3 receptor L2.64F mutant to Ki for wild type human cloned dopamine D3 receptor expressed in HEK293 cells; procedure, shortened: as §1
HEK293 [12] = test: Selectivity ratio of Ki for human cloned dopamine D2L receptor V2.61F/FV3.28,3.29LM mutant to Ki for wild type human cloned dopamine D2L receptor expressed in HEK293 cells; procedure, shortened: as §1
[13] = Displacement of [3H]spiperone from human cloned dopamine D2L receptor FV3.28,3.29LM mutant expressed in HEK293 cells; procedure, shortened: as §2
[14] = Displacement of [3H]spiperone from human cloned dopamine D2L receptor V2.61F mutant expressed in HEK293 cells; procedure, shortened: as §2
D(3) dopamine receptor [15] = molecular target: D(3) dopamine receptor (Homo sapiens, UniProt P35462, S182I/V180E); test: Displacement of [3H]spiperone from human cloned dopamine D3 receptor V180E/S182I mutant expressed in HEK293 cells
D(3) dopamine receptor [16] = molecular target: D(3) dopamine receptor (Homo sapiens, UniProt P35462, H349A); test: Displacement of [3H]spiperone from human cloned dopamine D3 receptor H6.55A mutant expressed in HEK293 cells
D(3) dopamine receptor [17] = molecular target: D(3) dopamine receptor (Homo sapiens, UniProt P35462, D110E); test: Displacement of [3H]spiperone from human cloned dopamine D3 receptor D3.32E mutant expressed in HEK293 cells
HEK293 [18] = test: Selectivity ratio of Ki for human cloned dopamine D2L receptor FV3.28,3.29LM mutant to Ki for wild type human cloned dopamine D2L receptor expressed in HEK293 cells; procedure, shortened: as §1
HEK293 [19] = test: Selectivity ratio of Ki for human cloned dopamine D2L receptor E181V/I183S mutant to Ki for wild type human cloned dopamine D2L receptor expressed in HEK293 cells; procedure, shortened: as §1
[20] = Displacement of [3H]spiperone from human cloned dopamine D2L receptor D3.32E mutant expressed in HEK293 cells; procedure, shortened: as §2
D(4) dopamine receptor [21] = molecular target: T1, D(4) dopamine receptor; test: Displacement of [3H]spiperone from wild type human cloned dopamine D4 receptor expressed in HEK293 cells
D(3) dopamine receptor [22] = molecular target: T2, D(3) dopamine receptor (Homo sapiens, UniProt P35462); test: Displacement of [3H]spiperone from wild type human cloned dopamine D3 receptor expressed in HEK293 cells
D(2) dopamine receptor [23] = molecular target: T3, D(2) dopamine receptor (Homo sapiens, UniProt P14416); test: Displacement of [3H]spiperone from wild type human cloned dopamine D2L receptor expressed in HEK293 cells
D(3) dopamine receptor [24] = molecular target: T2, D(3) dopamine receptor; test: Displacement of [3H]spiperone from human cloned dopamine D3 receptor FV3.28,3.29LM mutant expressed in HEK293 cells
[25] = Displacement of [3H]spiperone from human cloned dopamine D2L receptor H6.55F mutant expressed in HEK293 cells; procedure, shortened: as §2
HEK293 [26] = test: Selectivity ratio of Ki for human cloned dopamine D2L receptor D3.32E mutant to Ki for wild type human cloned dopamine D2L receptor expressed in HEK293 cells; procedure, shortened: as §1
D(2) dopamine receptor [27] = molecular target: T3, D(2) dopamine receptor; test: Displacement of [3H]spiperone from human cloned dopamine D2L receptor expressed in CHO cells
D(3) dopamine receptor [28] = molecular target: T2, D(3) dopamine receptor; test: Displacement of [3H]spiperone from human cloned dopamine D3 receptor L2.64F mutant expressed in HEK293 cells
[29] = Displacement of [3H]spiperone from human cloned dopamine D2L receptor L2.64F mutant expressed in HEK293 cells; procedure, shortened: as §2
HEK293 [30] = test: Selectivity ratio of Ki for human cloned dopamine D2L receptor L2.64F mutant to Ki for wild type human cloned dopamine D2L receptor expressed in HEK293 cells; procedure, shortened: as §1
D(3) dopamine receptor [31] = molecular target: T2, D(3) dopamine receptor; test: Displacement of [3H]spiperone from human cloned dopamine D3 receptor expressed in CHO cells
HEK293 [32] = test: Selectivity ratio of Ki for human cloned dopamine D3 receptor V2.61F/FV3.28,3.29LM mutant to Ki for wild type human cloned dopamine D3 receptor expressed in HEK293 cells; procedure, shortened: as §1
HEK293 [33] = test: Selectivity ratio of Ki for human cloned dopamine D2L receptor H6.55F mutant to Ki for wild type human cloned dopamine D2L receptor expressed in HEK293 cells; procedure, shortened: as §1
CHO [34] = test: Selectivity ratio of Ki for human cloned dopamine D2L receptor to Ki for human cloned dopamine D4 receptor expressed in CHO cells
HEK293 [35] = test: Selectivity ratio of Ki for human cloned dopamine D3 receptor FV3.28,3.29LM mutant to Ki for wild type human cloned dopamine D3 receptor expressed in HEK293 cells; procedure, shortened: as §1
[36] = Displacement of [3H]spiperone from human cloned dopamine D2L receptor V2.61F/FV3.28,3.29LM mutant expressed in HEK293 cells; procedure, shortened: as §2
HEK293 [37] = test: Selectivity ratio of Ki for human cloned dopamine D3 receptor D3.32E mutant to Ki for wild type human cloned dopamine D3 receptor expressed in HEK293 cells; procedure, shortened: as §1
HEK293 [38] = test: Selectivity ratio of Ki for human cloned dopamine D3 receptor V2.61F mutant to Ki for wild type human cloned dopamine D3 receptor expressed in HEK293 cells; procedure, shortened: as §1

T3 sequence (P14416 whole entry): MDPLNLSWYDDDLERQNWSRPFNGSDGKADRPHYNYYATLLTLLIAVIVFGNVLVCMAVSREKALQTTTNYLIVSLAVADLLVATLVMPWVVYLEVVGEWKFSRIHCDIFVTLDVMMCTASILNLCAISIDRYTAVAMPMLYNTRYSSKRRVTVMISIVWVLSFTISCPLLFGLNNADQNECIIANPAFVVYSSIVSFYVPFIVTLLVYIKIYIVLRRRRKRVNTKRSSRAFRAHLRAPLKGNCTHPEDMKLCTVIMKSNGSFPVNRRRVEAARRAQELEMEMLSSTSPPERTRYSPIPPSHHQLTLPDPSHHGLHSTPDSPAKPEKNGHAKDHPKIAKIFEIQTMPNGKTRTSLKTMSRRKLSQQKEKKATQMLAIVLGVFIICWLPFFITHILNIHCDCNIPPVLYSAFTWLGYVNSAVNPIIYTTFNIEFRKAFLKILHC
T2 sequence (P35462 whole entry): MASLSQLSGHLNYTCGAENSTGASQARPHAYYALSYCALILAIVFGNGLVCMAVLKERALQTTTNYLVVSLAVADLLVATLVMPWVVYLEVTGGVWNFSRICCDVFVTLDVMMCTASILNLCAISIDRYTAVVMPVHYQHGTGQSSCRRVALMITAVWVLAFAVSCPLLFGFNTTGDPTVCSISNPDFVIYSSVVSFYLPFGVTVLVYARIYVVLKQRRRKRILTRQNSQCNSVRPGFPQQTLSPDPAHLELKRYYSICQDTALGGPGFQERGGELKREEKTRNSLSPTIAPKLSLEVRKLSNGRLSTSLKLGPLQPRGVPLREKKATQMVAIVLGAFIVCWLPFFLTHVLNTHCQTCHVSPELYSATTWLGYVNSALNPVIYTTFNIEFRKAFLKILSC
D(3) dopamine receptor (Homo sapiens, UniProt P35462, H349A), sequence (P35462 as listed by the source H349A): as the sequence (P35462 whole entry) above, with G9S, H349A counted along it
D(3) dopamine receptor (Homo sapiens, UniProt P35462, F106L/V107M/V87F), sequence (P35462 as listed by the source V87F/F106L/V107M): as the sequence (P35462 whole entry) above, with G9S, V87F, F106L, V107M counted along it
D(3) dopamine receptor (Homo sapiens, UniProt P35462, D110E), sequence (P35462 as listed by the source D110E): as the sequence (P35462 whole entry) above, with G9S, D110E counted along it
D(3) dopamine receptor (Homo sapiens, UniProt P35462, V87F), sequence (P35462 as listed by the source V87F): as the sequence (P35462 whole entry) above, with G9S, V87F counted along it
D(3) dopamine receptor (Homo sapiens, UniProt P35462, S182I/V180E), sequence (P35462 as listed by the source V180E/S182I): as the sequence (P35462 whole entry) above, with G9S, V180E, S182I counted along it
D(2) dopamine receptor (Homo sapiens, UniProt P14416, E181V/I183S), sequence (P14416 whole entry E181V/I183S): as the sequence (P14416 whole entry) above, with E181V, I183S counted along it

Row | SMILES | Ratio Ki (HEK293 [1]) | Ki [2] [nM] | Ki (D(3) dopamine receptor [3]) [nM] | Ratio Ki (CHO [4]) | Ki (D(4) dopamine receptor [5]) [nM] | Ki (D(3) dopamine receptor [6]) [nM] | Ratio Ki (HEK293 [7]) | Ratio Ki (HEK293 [8]) | Ki (D(2) dopamine receptor [9]) [nM] | Ratio Ki (HEK293 [10]) | Ratio Ki (HEK293 [11]) | Ratio Ki (HEK293 [12]) | Ki [13] [nM] | Ki [14] [nM] | Ki (D(3) dopamine receptor [15]) [nM] | Ki (D(3) dopamine receptor [16]) [nM] | Ki [20] [nM] | Ki [25] [nM] | Ki [29] [nM] | Ki [36] [nM] | also measured
1 | CSc1ccccc1N1CCN(CCCCNC(=O)c2cc3ccccn3n2)CC1 | 0.3 | 11 | 230 | 46 | 65 | 18 | 1.3 | 1.5 | 130 | 3.4 | 66 | 0.7 | 65 | 130 | 40 | 0.76 | 1300 | 160 | 120 |  | Ki (D(3) dopamine receptor [17]): 0.5 nM; Ratio Ki (HEK293 [18]): 1.8; Ratio Ki (HEK293 [19]): 3.4; Ki (D(4) dopamine receptor [21]): 310 nM; Ki (D(3) dopamine receptor [22]): 160 nM; Ki (D(2) dopamine receptor [23]): 37 nM; Ki (D(3) dopamine receptor [24]): 33 nM; Ratio Ki (HEK293 [26]): 34; Ki (D(2) dopamine receptor [27]): 16 nM; Ki (D(3) dopamine receptor [28]): 58 nM; Ratio Ki (HEK293 [30]): 3; Ki (D(3) dopamine receptor [31]): 0.35 nM; Ratio Ki (HEK293 [32]): 80; Ratio Ki (HEK293 [33]): 4.3; Ratio Ki (CHO [34]): 0.25; Ratio Ki (HEK293 [35]): 36
2 | COc1ccccc1N1CCN(CCCNC(=O)c2cnn3ccccc23)CC1 |  | 1.6 |  |  |  |  |  |  |  |  |  |  | 110 | 450 |  |  | 720 | 69 | 390 | 83 | 
3 | CSc1ccccc1N1CCN(CCCNC(=O)c2cnn3ccccc23)CC1 | 0.05 | 0.1 | 740 | 0.08 | 8.8 | 320 | 0.5 | 0.13 | 26 | 45 | 17 | 9 | 35 | 100 | 8 | 3.4 | 160 | 17 | 660 | 20 | Ratio Ki (HEK293 [37]): 25; Ratio Ki (HEK293 [38]): 29; Ki (D(3) dopamine receptor [17]): 650 nM; Ratio Ki (HEK293 [18]): 16; Ratio Ki (HEK293 [19]): 12; Ki (D(4) dopamine receptor [21]): 26 nM; Ki (D(3) dopamine receptor [22]): 26 nM; Ki (D(2) dopamine receptor [23]): 2.2 nM; Ki (D(3) dopamine receptor [24]): 430 nM; Ratio Ki (HEK293 [26]): 74; Ki (D(2) dopamine receptor [27]): 1.4 nM; Ki (D(3) dopamine receptor [28]): 740 nM; Ratio Ki (HEK293 [30]): 303; Ki (D(3) dopamine receptor [31]): 18 nM; Ratio Ki (HEK293 [32]): 0.31; Ratio Ki (HEK293 [33]): 7.7; Ratio Ki (CHO [34]): 0.16; Ratio Ki (HEK293 [35]): 12
4 | COc1ccccc1N1CCN(CCCCNC(=O)c2cc3ccccn3n2)CC1 |  | 21 |  |  |  |  |  |  |  |  |  |  | 220 | 920 |  |  | 3500 | 340 | 940 | 120 | 
